# From ChEMBL document CHEMBL3870310, “Design, synthesis and evaluation of pyrazole derivatives as non-nucleoside hepatitis B virus inhibitors” (Eur J Med Chem, 2016)
# pIC50: −log10 of the molar value.
# How the values were obtained:
# [1] = Cytotoxicity against human HepG2.2.15 cells assessed as decrease in cell viability after 8 days by CCK-8 assay; assay type: toxicity, cell-based, HepG2 2.2.15
# How it was run: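 HepG2.2.15 cells (HBV-transgenic human hepatoma) cultured in triplicate for 8 days with five doses of compound; untreated cells as controls. CCK-8 reagent added 0.5 h before end of culture, absorbance read at 450 nm, percent cell death calculated; CC50 is the concentration killing 50% of cells.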
# [2] = tested on: Hepatitis B virus; assay: Antiviral activity against Hepatitis B virus infected in human HepG2.2.15 cells assessed as inhibition of HBsAg secretion by ELISA; assay type: functional, cell-based
# How it was run: (§1)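 Supernatant from HepG2.2.15 cultures aspirated and HBeAg or HBsAg measured with a diagnostic ELISA kit, absorbance read on a plate reader. Inhibition (%) = (A normal cell group − A experimental group)/[…] × 100; IC50 is the concentration giving 50% inhibition of antigen secretion. Lamivudine positive control.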
# [3] = tested on: Hepatitis B virus; assay: Antiviral activity against Hepatitis B virus infected in human HepG2.2.15 cells assessed as inhibition of HBeAg secretion by ELISA; assay type: functional, cell-based; how it was run: as §1
# [4] = Selectivity index, ratio of CC50 for human HepG2.2.15 cells to IC50 for Hepatitis B virus infected in human HepG2.2.15 cells assessed as inhibition of HBsAg secretion; assay type: functional
# How it was run: (§2)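 SI = CC50 (CCK-8, HepG2.2.15, 8 days) divided by IC50 for inhibition of HBeAg or HBsAg secretion measured by ELISA in HepG2.2.15 supernatants.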
# [5] = Selectivity index, ratio of CC50 for human HepG2.2.15 cells to IC50 for Hepatitis B virus infected in human HepG2.2.15 cells assessed as inhibition of HBeAg secretion; assay type: functional; how it was run: as §2
# [6] = tested on: Hepatitis B virus; assay: Antiviral activity against Hepatitis B virus infected in human HepG2.2.15 cells assessed as inhibition of viral DNA replication after 8 days by real-time fluorescent PCR method; assay type: functional, cell-based; details: HepG2.2.15, 192 h
# How it was run: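 HepG2.2.15 cells exposed to compounds […] for 8 days; 100 µL culture supernatant added to extraction buffer, boiled 10 min, centrifuged 10 min, and aliquots assayed for extracellular HBV DNA by fluorescent-probe real-time quantitative PCR kit. Lamivudine positive control.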
# [7] = Cytotoxicity against human HepG2.2.15 cells assessed as decrease in cell viability after 8 days by CCK-8 assay
# [8] = tested on: Hepatitis B virus; assay: Antiviral activity against Hepatitis B virus; assay type: functional
# [9] = tested on: Hepatitis B virus; assay: Antiviral activity against Hepatitis B virus infected in human HepAD38 cells assessed as inhibition of viral DNA replication; assay type: functional, cell-based
# [10] = Cytotoxicity against human HepAD38 cells; assay type: toxicity, cell-based
SMILES,CC50 at 192 h [1] [µM],pIC50 [2],pIC50 [3],Ratio CC50/IC50 [4],Ratio CC50/IC50 [5],pIC50 [6],IC50 at 8 days [7] [µM],pIC50 [8],pIC50 [9],pIC50 [10]
CC(C)Cc1nn(-c2nccs2)cc1C(=O)Nc1ccc(F)cc1,83.7,4.61,5.65,3.44,37.69,–,–,–,–,–
CCOC(=O)c1cn(-c2ccccc2F)nc1CC(C)C,> 100,4.02,4.08,>1.05,>1.21,–,–,–,–,–
COc1ccc(CNC(=O)c2cn(-c3nccs3)nc2CC(C)C)cc1,> 100,< 4.00,4.02,–,>1.05,–,–,–,–,–
CCOC(=O)c1cn(-c2ccc(OC)cc2)nc1CC(C)C,77.1,4.16,4.15,1.12,1.08,–,–,–,–,–
CCOC(=O)c1cn(-c2nccs2)nc1CC(C)C,> 100,< 4.00,< 4.00,–,–,–,–,–,–,–
CC(C)Cc1nn(-c2nccs2)cc1C(=O)NCc1ccc(N)cc1,> 100,< 4.00,< 4.00,–,–,–,–,–,–,–
CC(C)Cc1nn(-c2cccc(F)c2)cc1C(=O)NCc1ccncc1,> 100,< 4.00,4.15,–,>1.41,–,–,–,–,–
CCOC(=O)c1cn(-c2ccccc2[N+](=O)[O-])nc1CC(C)C,4.85,4.31,> 5.20,0.1,>0.78,–,–,–,–,–
Nc1ccn([C@@H]2CS[C@H](CO)O2)c(=O)n1 [LAMIVUDINE],> 100,< 4.00,< 4.00,–,–,–,–,–,–,–
CC(C)Cc1nn(-c2cccc(F)c2)cc1C(=O)Nc1ccc(F)cc1,36.2,4.59,4.61,1.4,1.47,–,–,–,–,–
CC(C)Cc1nn(-c2nccs2)cc1C(=O)NCc1ccc(O)cc1,> 100,< 4.00,4.06,–,>1.16,–,–,–,–,–
CC(C)Cc1nn(-c2cccc(F)c2)cc1C(=O)NNc1ccc(F)cc1,45.4,4.28,4.47,–,1.34,–,–,–,–,–
CC(C)Cc1nn(-c2nccs2)cc1C(=O)NCc1cccc(F)c1,> 100,4.23,4.76,>1.7,>5.8,–,–,–,–,–
CC(C)Cc1sc(-c2nccs2)nc1C(=O)NCc1ccc(F)cc1,51.5,4.46,4.50,1.48,1.63,5.88,50.4,–,–,–
CCOC(=O)c1cn(-c2cccc([N+](=O)[O-])c2)nc1CC(C)C,59.3,4.20,4.23,0.94,–,–,–,–,–,–
CCOC(=O)c1cn(-c2cccc(OC)c2)nc1CC(C)C,70.5,4.20,4.15,1.11,1,–,–,–,–,–

SMILES,CC50 at 192 h [1] [µM],pIC50 [2],pIC50 [3],Ratio CC50/IC50 [4],Ratio CC50/IC50 [5],pIC50 [6],IC50 at 8 days [7] [µM],pIC50 [8],pIC50 [9],pIC50 [10]
CCOC(=O)c1cn(-c2ccc(C(=O)O)cc2)nc1CC(C)C,> 100,< 4.00,< 4.00,–,–,–,–,–,–,–
CCOC(=O)c1cn(-c2ccc(F)cc2)nc1CC(C)C,> 100,< 4.00,< 4.00,–,–,–,–,–,–,–
COc1ccc(CONC(=O)c2cn(-c3cccc(F)c3)nc2CC(C)C)cc1,67.9,4.24,4.35,1.18,1.52,–,–,–,–,–
CCOC(=O)c1cn(-c2cccc(C(=O)O)c2)nc1CC(C)C,7.1,4.38,4.32,0.17,0.15,–,–,–,–,–
COC(=O)c1nc(-c2cnc([C@@H](NC(=O)c3cccs3)C(C)C)s2)oc1C,–,–,–,–,–,4.12,–,–,–,–
CCOC(=O)c1nc(-c2cccc(F)c2)sc1CC(C)C,–,–,–,–,–,–,–,> 7.30,–,–
COc1ccccc1/C(Br)=C(/NC(=O)c1ccc([N+](=O)[O-])cc1)C(=O)N1CCCCC1,–,–,–,–,–,–,–,–,6.89,< 4.29
CC(C)Cc1nn(-c2nccs2)cc1C(=O)NCc1ccc(F)cc1,> 100,4.35,4.50,>2.25,>3.18,–,–,–,–,–
CC(C)Cc1nn(-c2cccc(F)c2)cc1C(=O)NCC1CCN(C(=O)OC(C)(C)C)CC1,> 100,< 4.00,< 4.00,–,–,–,–,–,–,–
CC(C)Cc1nn(-c2nccs2)cc1C(=O)NCc1ccccc1F,> 100,4.30,4.59,>2,>3.85,–,–,–,–,–
CC(C)Cc1nn(-c2nccs2)cc1C(=O)NCc1ccc(F)cc1F,83.6,4.38,5.05,2,9.46,–,–,–,–,–
CCOC(=O)c1cn(-c2ccc([N+](=O)[O-])cc2)nc1CC(C)C,> 100,< 4.00,< 4.00,–,–,–,–,–,–,–
CCOC(=O)c1nc(-c2cncs2)sc1CC(C)C,–,–,–,–,–,5.96,–,–,–,–
CC(C)Cc1nn(-c2cccc(F)c2)cc1C(=O)NCc1ccccc1,85.9,4.41,4.41,2.23,2.23,–,–,–,–,–
CC(C)Cc1nn(-c2nccs2)cc1C(=O)NCc1ccc(C(F)(F)F)cc1,> 100,< 4.00,< 4.00,–,–,–,–,–,–,–
CC(C)Cc1nn(-c2cccc(F)c2)cc1C(=O)NCc1ccc(F)cc1,> 100,< 4.00,< 4.00,–,–,–,–,–,–,–
